Fewer inactive variants are shown than the library holds.
B1: tRNA (parent)
chain: GUUCCGUUGGCGUAAUGGUAACGCGUCUCCCUCCUAAGGAGAAGACUGCGGGUUCGAGUCCCGUACGGAACG

Variants of: B1
Test: yeast fitness relative to wild type (ratio to wild type); higher = fitter; tRNA-Arg(CCU), competitive growth, 37 C, YPD
In short: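 Amplicons of the tRNA-Arg(CCU) gene were sequenced, 100-nucleotide paired-end, from the start population and from each end population of a pooled yeast competition. The competition, in six parallel replicates, lasted 24 hours in YPD at 37°C. Fitness relative to wild type was calculated from changes in genotype frequencies. Genotypes had to have ≥ 100 starting reads, and estimates < 0.5 were set to 0.5.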

Compared with C33U A40C, G6A C11A A15G C49G G51C G68A is lower in yeast fitness: 0.777 for the first, at most 0.5 for the second.

Going from U28C C55U A70U to C31G A42G A65U G67C, the yeast fitness falls from 0.61 to at most 0.5.

First: G56C U59G
Second: A20U C61U G67U
The yeast fitness of the first is higher: 0.693 for the first, at most 0.5 for the second.

First: U2A C31U U35C A45U
Second: C4U C22G G56A
The yeast fitness of the first is lower: at most 0.5 for the first, 0.76 for the second.

Going from C4G A21C C27A U28G to U16G G48C, the yeast fitness rises from 0.614 to 0.835.

Compared with U32G A37U, C4U U26G U59C C62A is higher in yeast fitness: 0.55 for the first, 0.679 for the second.

Going from G9A C24G A37G U59A G67A to G6A U35A, the yeast fitness rises from at most 0.5 to 0.775.

Compared with C4A U59A, A15C G23A C24G C46G C55G is lower in yeast fitness: 0.664 for the first, at most 0.5 for the second.

A14G A15U U35C and C33G A37G A43C U47C G58C cannot be ordered by yeast fitness: at most 0.5 for the first, at most 0.5 for the second.

First: U16A G50C U54G A69C
Second: A20U A65U A69U
The yeast fitness of the first is lower: at most 0.5 for the first, 0.722 for the second.

C34A U47A G68A and G18C C29U G39A C49U G56C cannot be ordered by yeast fitness: at most 0.5 for the first, at most 0.5 for the second.

Compared with A15U U53A, U13C A40C C66A is lower in yeast fitness: 0.648 for the first, 0.567 for the second.

Going from C27G A36G A70U to C22A A40G, the yeast fitness rises from at most 0.5 to 0.671.

Compared with C29U C33A G63A A65C C66A, A14G C27U C55A is higher in yeast fitness: at most 0.5 for the first, 0.56 for the second.

U2A A21G C29U A40U C49G and C11G C34U A42C C61A A70U cannot be ordered by yeast fitness: at most 0.5 for the first, at most 0.5 for the second.

Compared with G25C C27A G51A, G25C C46G U64G is lower in yeast fitness: 0.549 for the first, at most 0.5 for the second.

First: C24G U53G U54A G58C
Second: U8G C11U U64A A70C
The yeast fitness of the first is lower: 0.552 for the first, 0.619 for the second.

First: G44C G50C A57G A69U
Second: U3C U13C A21G A43U
The yeast fitness of the first is lower: at most 0.5 for the first, 0.708 for the second.

U7G C11G C34U A36G G41A A65G and U3C G18C C31G U59A G67A cannot be ordered by yeast fitness: at most 0.5 for the first, at most 0.5 for the second.

First: U8G A43U C49U C55U
Second: U13A C33G
The yeast fitness of the first is lower: at most 0.5 for the first, 0.741 for the second.

A20G U28G A57U C62U and G56U U59G A70G cannot be ordered by yeast fitness: at most 0.5 for the first, at most 0.5 for the second.

Compared with U8C G17A U54A G56C, A21G A42U G68C is higher in yeast fitness: at most 0.5 for the first, 0.539 for the second.

Compared with U13G C46U, C5G C24U C33U C46A is lower in yeast fitness: 0.895 for the first, at most 0.5 for the second.

Compared with C22G A42G G48C A65U, G23A C49G is higher in yeast fitness: at most 0.5 for the first, 0.873 for the second.

First: C5U A14C C24U A36G A70U
Second: C27G U32C A57G
The yeast fitness of the first is lower: at most 0.5 for the first, 0.578 for the second.

G6C A14G C46G C62U C66U and C11U A15G U32A cannot be ordered by yeast fitness: at most 0.5 for the first, at most 0.5 for the second.

First: U64G A70C
Second: G9A A14G C61U A70G
The yeast fitness of the first is higher: 0.755 for the first, at most 0.5 for the second.

Going from U26C A57C to U3C C60A C66U, the yeast fitness rises from 0.611 to 0.651.

Compared with U8G U13A C30U G39C C55G, A15G A37C A69C is higher in yeast fitness: 0.526 for the first, 0.863 for the second.

Compared with G44A G67A A70G, C31U A40U U59C A70U is lower in yeast fitness: 0.688 for the first, at most 0.5 for the second.

C27A A37C A43G C55G and C34G A40G G41U C46G A57U C61U cannot be ordered by yeast fitness: at most 0.5 for the first, at most 0.5 for the second.

First: A20G A36G A45U
Second: C11G U16A A70U
The yeast fitness of the first is higher: 0.683 for the first, 0.553 for the second.

Compared with G25C C46G U53G C66A, U28A A65C is lower in yeast fitness: 0.81 for the first, 0.675 for the second.

First: C5U C27G U32A
Second: A14C A36G
The yeast fitness of the first is lower: 0.561 for the first, 0.644 for the second.

First: A42U C62U A65C
Second: U3G A45C A69U
The yeast fitness of the first is lower: 0.526 for the first, 1.08 for the second.

C31A C62G G63A C66G A69G and U16A G18U C29G C30G C46G cannot be ordered by yeast fitness: at most 0.5 for the first, at most 0.5 for the second.

Going from C11A A14C C34A to A43G C49A, the yeast fitness falls from 0.58 to 0.574.

Going from C33G A36C C66U to U2C A20C, the yeast fitness rises from 0.502 to 0.98.

U3A G12A A20C C29G G67A and C27A A45U G56A C60U cannot be ordered by yeast fitness: at most 0.5 for the first, at most 0.5 for the second.

First: C11U G41A A65U
Second: A45U C49U A65U
The yeast fitness of the first is lower: 0.515 for the first, 0.755 for the second.

Compared with U19C C31G, U19C C31U is higher in yeast fitness: 0.841 for the first, 0.986 for the second.

A42U A43G G52C C60A and C55A C61G cannot be ordered by yeast fitness: at most 0.5 for the first, at most 0.5 for the second.

First: U3C A45C
Second: C46A A57C
The yeast fitness of the first is higher: 0.856 for the first, 0.57 for the second.

First: A20G C27G G48A
Second: A15G C22U A70C
The yeast fitness of the first is lower: at most 0.5 for the first, 0.594 for the second.

Going from C29U A37U to A37U G38A U59A, the yeast fitness falls from 0.734 to at most 0.5.

Compared with U3C U8C A69U, U7A U19A C49U G56C G63C is lower in yeast fitness: 0.81 for the first, at most 0.5 for the second.

Going from A21U G51C to A20G A65C, the yeast fitness rises from at most 0.5 to 1.06.

U8C A45C C62G A65C and U16C G39A C61G C62G cannot be ordered by yeast fitness: at most 0.5 for the first, at most 0.5 for the second.

Going from C46U to U7A G41C, the yeast fitness falls from 0.986 to 0.684.

First: U13A A43G U53G
Second: C31G U32C G39C
The yeast fitness of the first is lower: at most 0.5 for the first, 0.507 for the second.

Going from A20U C29U C62A to U16A C30A U35G, the yeast fitness falls from 0.543 to at most 0.5.

First: G18A C29U G52C
Second: C22U C30U
The yeast fitness of the first is lower: at most 0.5 for the first, 0.758 for the second.

First: G6A U53A
Second: U16A A57G
The yeast fitness of the first is lower: 0.663 for the first, 0.974 for the second.

Compared with C5G C29U A37G C66U, A15G G48C G51A is lower in yeast fitness: 0.536 for the first, at most 0.5 for the second.

Going from G6C G50A to A37C A45U G51C, the yeast fitness falls from 0.865 to at most 0.5.

Compared with C33G G41C G56C G58A G63C A65U, A42U A65G A69C is higher in yeast fitness: 0.587 for the first, 0.595 for the second.

First: C60U G67C
Second: C46U G52C
The yeast fitness of the first is higher: 0.828 for the first, 0.614 for the second.

Compared with C11U A15G C27G C46U, C29A C33G U35C C66U is lower in yeast fitness: 0.548 for the first, at most 0.5 for the second.

Going from C24G G41A G51A G56C to C4A U26A C34G G38A G68C, the yeast fitness falls from 0.556 to at most 0.5.

First: C29A G41A A43C A70C
Second: C24A
The yeast fitness of the first is lower: at most 0.5 for the first, 0.747 for the second.

C24U G51A A57U and C30G C34A G52C cannot be ordered by yeast fitness: at most 0.5 for the first, at most 0.5 for the second.

A15C C27A U32G C60G and C5A A15U A21U C66U G67U A70G cannot be ordered by yeast fitness: at most 0.5 for the first, at most 0.5 for the second.

Compared with C49G A57G C61U, C29G C31A G67A is lower in yeast fitness: 0.584 for the first, 0.56 for the second.

First: C11U C31G C33U A37C A65U
Second: G17C A42U A70G
The yeast fitness of the first is lower: at most 0.5 for the first, 0.653 for the second.

First: U2G C31U
Second: C27G A40U A70C
The yeast fitness of the first is higher: 1.03 for the first, at most 0.5 for the second.

Going from A36U C62G G63A to C4A A14U A20C U28G C62A, the yeast fitness falls from 0.569 to at most 0.5.

G6C G51C A57G C61U A65C and A37G C55A cannot be ordered by yeast fitness: at most 0.5 for the first, at most 0.5 for the second.

G48A U53C C60A and U7A A20C G50A cannot be ordered by yeast fitness: at most 0.5 for the first, at most 0.5 for the second.

Compared with C24U C34U A40G G50A C55G, A20C C22U C33U is higher in yeast fitness: at most 0.5 for the first, 0.542 for the second.

Going from C27G G48A C60G to C11U G44A U53G, the yeast fitness falls from 0.751 to 0.529.

Going from C30G C49U to C29G C49A C55A C61U, the yeast fitness falls from 0.643 to at most 0.5.

Compared with C4U C30A A42U, C5U C34A C49A U59G is lower in yeast fitness: 0.529 for the first, at most 0.5 for the second.

Going from G25C G41C G68C to U3G A37C A40G U47C, the yeast fitness falls from 0.565 to at most 0.5.

Going from U16G U54C to A43U U59G, the yeast fitness rises from 0.704 to 0.81.

Going from A21C C27U A45G to A15G U19C C46G C55U, the yeast fitness falls from 0.584 to at most 0.5.

U2G C4U U7G C11G A15C G18A U28C C55U and U7G C46U C60A cannot be ordered by yeast fitness: at most 0.5 for the first, at most 0.5 for the second.

First: C11U G44C C62A
Second: U3A C4U A43G
The yeast fitness of the first is lower: at most 0.5 for the first, 0.579 for the second.

Going from U13C C49U to A15U U19A, the yeast fitness falls from 1.01 to 0.767.

Going from U2C C27A C31G to U2A U28C G39A, the yeast fitness falls from 0.557 to 0.508.

Going from G18A U19C C22U to A15G C30G A37C C49U G63A, the yeast fitness falls from 0.641 to at most 0.5.

Going from C4U A15C G51C to C29A U35A A70U, the yeast fitness rises from at most 0.5 to 0.716.

C11G U28A G39A G48A G67C and U16A C24A C30G C34U U47C cannot be ordered by yeast fitness: at most 0.5 for the first, at most 0.5 for the second.

C31U A45C U47C A70U and U2A A14C C30U C34G A45U cannot be ordered by yeast fitness: at most 0.5 for the first, at most 0.5 for the second.

Work on A20C A65C C66U yielded a yeast fitness of 0.619.
